Test results from ChEMBL document CHEMBL4814013, “Scaffold repurposing of fendiline: Identification of potent KRAS plasma membrane localization inhibitors” (Eur J Med Chem, 2021).
The source made the active and inactive calls. The rule behind the calls is not given here.

Key:
MDCK [1] = test: Reduction in expression of human GFP-tagged ASM transfected in dog MDCK cells at 5 uM incubated for 48 hrs by western blot analysis; type: functional, cell-based; conditions: Canis lupus familiaris
How it was run: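 SMPD1-GFP-expressing MDCK cells treated 48 h with 5 µM compound, washed in cold PBS and lysed in Tris pH 7.5 buffer with NaF, EGTA, DTT, vanadate, 1% NP40 and protease inhibitors. 20 µg of protein resolved by SDS-PAGE and immunoblotted. Signals detected by enhanced chemiluminescence and quantified by densitometry.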

MEF [2] = test: Cytotoxicity against mouse MEF cells expressing BRAF V600E mutant and wild type KRAS assessed as reduction in cell growth incubated for 72 hrs by CyQuant proliferation assay; type: functional, cell-based
How it was run: (§1)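 Cells seeded in 96-well plates; after 24 h fresh growth medium with 0.1% DMSO vehicle or drug added (highest dose 30 µM for cancer lines), grown 72 h at 37 °C, 5% CO2. Live cell number measured by CyQUANT fluorescence. IC50 from three independent experiments. MEFs were isogenic lines carrying oncogenic BRAF or KRAS.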

MEF [3] = test: Antiproliferative activity against mouse MEF cells expressing KRAS G12V mutant assessed as reduction in cell growth incubated for 72 hrs by CyQuant proliferation assay; type: functional, cell-based; how it was run: as §1
MEF [4] = test: Antiproliferative activity against mouse MEF cells expressing KRAS G12D mutant assessed as reduction in cell growth incubated for 72 hrs by CyQuant proliferation assay; type: functional, cell-based; how it was run: as §1
BXPC-3 = test: Antiproliferative activity against human BXPC-3 cells expressing wild type KRAS assessed as reduction in cell growth incubated for 72 hrs by CyQuant proliferation assay; type: functional, cell-based; conditions: BXPC-3, 72 h; how it was run: as §1
MIA PaCa-2 [5] = test: Antiproliferative activity against human MIA PaCa-2 cells expressing KRAS mutant assessed as reduction in cell growth incubated for 72 hrs by CyQuant proliferation assay; type: functional, cell-based; conditions: MIA PaCa-2, 72 h; how it was run: as §1
[6] = Antiproliferative activity against human MOH cells expressing KRAS mutant assessed as reduction in cell growth incubated for 72 hrs by CyQuant proliferation assay; type: functional, cell-based; how it was run: as §1
[7] = Antiproliferative activity against human MPANC96 cells expressing KRAS mutant assessed as reduction in cell growth incubated for 72 hrs by CyQuant proliferation assay; type: functional, cell-based; conditions: MPANC96, 72 h; how it was run: as §1
Ishikawa = test: Antiproliferative activity against human Ishikawa cells expressing wild type KRAS assessed as reduction in cell growth incubated for 72 hrs by CyQuant proliferation assay; type: functional, cell-based; how it was run: as §1
HEC-1-A = test: Antiproliferative activity against human HEC-1-A cells expressing mutant KRAS assessed as reduction in cell growth incubated for 72 hrs by CyQuant proliferation assay; type: functional, cell-based; how it was run: as §1
HEC-1B cell line = test: Antiproliferative activity against human HEC-1B cells expressing mutant KRAS assessed as reduction in cell growth incubated for 72 hrs by CyQuant proliferation assay; type: functional, cell-based; how it was run: as §1
Caco-2 = test: Antiproliferative activity against human Caco-2 cells expressing wild type KRAS assessed as reduction in cell growth incubated for 72 hrs by CyQuant proliferation assay; type: functional, cell-based; conditions: Caco-2, 72 h; how it was run: as §1
NCI-H1975 = test: Antiproliferative activity against human NCI-H1975 cells expressing wild type KRAS assessed as reduction in cell growth incubated for 72 hrs by CyQuant proliferation assay; type: functional, cell-based; conditions: NCI-H1975, 72 h; how it was run: as §1
NCI-H522 = test: Antiproliferative activity against human NCI-H522 cells expressing wild type KRAS assessed as reduction in cell growth incubated for 72 hrs by CyQuant proliferation assay; type: functional, cell-based; conditions: NCI-H522, 72 h; how it was run: as §1
NCI-H1299 = test: Antiproliferative activity against human NCI-H1299 cells expressing wild type KRAS assessed as reduction in cell growth incubated for 72 hrs by CyQuant proliferation assay; type: functional, cell-based; conditions: NCI-H1299, 72 h; how it was run: as §1
Caenorhabditis elegans = test: In vivo inhibition of KRAS signaling in Caenorhabditis elegans lin-1 L1 harboring let60 […] mutant assessed as reduction in multi-vulva phenotype measured after 4 to 5 days culturing in buffer containing Escherichia coli OP50 by DIC/Nomarski microscopic analysis; type: functional, organism-based; conditions: dose 0.1-30 µM, time 4-5 day
How it was run: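 let-60 (n1046) or lin-1 L1 larvae cultured in M9 buffer with E. coli OP50 plus DMSO vehicle or compound at 0.1, 0.3, 1, 3, 10 or 30 µM. After 4–5 days, adults were scored for multi-vulva by DIC/Nomarski microscopy.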

Mus musculus [8] = test: In vivo inhibition of ASM in nu/nu mouse xenografted with human MIA PaCa-2 cells harboring KRAS mutation assessed as increase in SM accumulation in tumor at 12.5 mg/kg, ip administered once daily for 5 days with 2 days break by GFP-lysenin staining based confocal laser microscopy; type: functional, organism-based; conditions: time 5.0 day
How it was run: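 Sections of MiaPaCa-2 xenograft tumors from i.p.-treated nu/nu mice (12.5 mg/kg) stained with GFP-tagged lysenin to detect sphingomyelin.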

Mus musculus [9] = test: In vivo inhibition of KRAS signaling in nu/nu mouse xenografted with human MIA PaCa-2 cells harboring KRAS mutation assessed as decrease in ERK phosphorylation in tumor at 1 to 5 mg/kg, ip administered once daily for 5 days with 2 days break by immunohistochemistry; type: functional, organism-based; conditions: dose 1-5 mg/kg, time 5.0 day
How it was run: (§2)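 Paraffin tumor sections of 4–5 µm were deparaffinized and given heat antigen retrieval in 10 mM sodium citrate. Endogenous peroxidase was quenched and sections blocked in 2.5% normal goat serum. Primary antibody (pERK or cleaved caspase 3) applied overnight at 4 °C, biotinylated secondary 1:250 for 45 min at rt, then ABC reagent 30 min and DAB development. Rabbit IgG served as control.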

MIA PaCa-2 [10] = test: Antitumor activity human MIA PaCa-2 cells harboring KRAS mutation xenografted in nu/nu mouse assessed as induction of apoptosis by measuring increase in cleaved caspase 3 level in tumor at 1 to 5 mg/kg, ip administered once daily for 5 days with 2 days break by immunohistochemistry; type: functional, organism-based; conditions: dose 1-5 mg/kg, time 5.0 day; how it was run: as §2
Mus musculus [11] = test: In vivo inhibition of Ca2+ channel in nu/nu mouse xenografted with human MIA PaCa-2 cells harboring KRAS mutation assessed as blood vessel dialation in tumor at 1 to 5 mg/kg, ip administered once daily for 5 days with 2 days break by immunostaining; type: functional, organism-based; conditions: dose 1-5 mg/kg, time 5.0 day
[12] = molecular target: T1, Sphingomyelin phosphodiesterase (Homo sapiens) (UniProt P17405); test: Inhibition of human GFP-tagged ASM expressed in dog MDCK cells using sphingomyelin as substrate at 5 uM incubated for 48 hrs by Amplex Red dye based fluorescence analysis; type: cell-based
T1 sequence (whole entry): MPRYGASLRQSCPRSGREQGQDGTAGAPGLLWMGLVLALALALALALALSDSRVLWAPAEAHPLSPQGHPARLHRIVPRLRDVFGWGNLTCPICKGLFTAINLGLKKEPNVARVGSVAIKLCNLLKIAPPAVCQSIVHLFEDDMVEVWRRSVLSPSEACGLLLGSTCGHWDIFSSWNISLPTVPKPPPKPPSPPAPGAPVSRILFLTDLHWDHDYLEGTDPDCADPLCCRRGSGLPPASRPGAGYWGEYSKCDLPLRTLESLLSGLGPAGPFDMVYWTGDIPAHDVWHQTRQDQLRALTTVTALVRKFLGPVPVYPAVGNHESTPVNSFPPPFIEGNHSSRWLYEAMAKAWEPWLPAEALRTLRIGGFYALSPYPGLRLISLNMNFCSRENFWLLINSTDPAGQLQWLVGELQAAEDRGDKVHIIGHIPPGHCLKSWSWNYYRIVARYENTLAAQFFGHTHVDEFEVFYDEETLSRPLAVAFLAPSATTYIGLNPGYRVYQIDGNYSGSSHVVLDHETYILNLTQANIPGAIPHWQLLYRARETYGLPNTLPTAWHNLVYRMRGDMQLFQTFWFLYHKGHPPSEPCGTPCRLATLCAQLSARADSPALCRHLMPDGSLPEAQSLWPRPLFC
How it was run: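 MDCK cells stably expressing human SMPD1-GFP treated 48 h at 5 µM. Whole-cell lysate, made without DTT, mixed with 50 mM sodium acetate pH 5.0 plus sphingomyelin and held 1 h at 37 °C. pH then raised to 7.4 with Amplex Red mix (100 µM Amplex Red, 2 U/mL HRP, 0.2 U/mL choline oxidase, 8 U/mL alkaline phosphatase, 100 mM Tris pH 8.0), 60 min at 37 °C. Fluorescence read at Ex 540/Em 590 nm. Controls: 0.1 U/mL SMase (positive), buffer alone (negative).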

MDCK [13] = test: Inhibition of ASM in dog MDCK cells co-expressing recombinant full length mGFP-tagged KRAS G12V mutant and mCherry-CAAX assessed as reduction in plasma membrane localization of KRAS mutant at 10 uM incubated for 48 hrs followed by incubation with recombinant ASM in continued presence of compound for 60 mins by confocal microscopic analysis; type: cell membranes; conditions: Canis lupus familiaris, time 49.0 hrs
How it was run: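 MDCK cells stably co-expressing mGFP-KRAS G12V and mCherry-CAAX seeded on glass coverslips and grown 48 h with or without compound. Medium then replaced with fresh medium containing 2 units/mL recombinant ASM, drug continued, for 60 min. Cells mounted in mowiol and imaged by confocal microscopy. Mislocalization scored by Manders coefficient.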

MDCK [14] = test: Inhibition of ASM in dog MDCK cells co-expressing recombinant full length mGFP-tagged KRAS G12V mutant and mCherry-CAAX assessed as reduction in plasma membrane localization of KRAS mutant incubated for 48 hrs by confocal microscopic analysis relative to control; type: cell membranes; conditions: Canis lupus familiaris
How it was run: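 MDCK cells stably co-expressing mGFP-KRAS G12V or mGFP-LactC2 with mCherry-CAAX (HRAS 179–189 C181S/C184S) grown on coverslips in DMEM/10% FBS. Treated 48 h with 0.1% DMSO or graded drug, fixed in 4% paraformaldehyde, then quantitative confocal imaging. Mislocalization scored as the Manders fraction of mCherry-CAAX co-localizing with the GFP probe. IC50 and Emax from three independent experiments.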

MDCK [15] = test: Cytotoxicity against dog MDCK cells at 30 uM; type: functional, cell-based; conditions: Canis lupus familiaris
SK-CO-1 = test: Antiproliferative activity against human SK-CO-1 cells expressing mutant KRAS assessed as reduction in cell growth incubated for 72 hrs by CyQuant proliferation assay; type: functional, cell-based; conditions: SK-CO-1, 72 h; how it was run: as §1
NCI-H23 = test: Antiproliferative activity against human NCI-H23 cells expressing mutant KRAS assessed as reduction in cell growth incubated for 72 hrs by CyQuant proliferation assay; type: functional, cell-based; conditions: NCI-H23, 72 h; how it was run: as §1

Row | SMILES | IC50 (BXPC-3) [µM] | IC50 (MIA PaCa-2 [5]) [µM] | IC50 [6] [µM] | IC50 [7] [µM] | IC50 (Ishikawa) [µM] | IC50 (HEC-1-A) [µM] | IC50 (HEC-1B cell line) [µM] | IC50 (Caco-2) [µM] | IC50 (NCI-H1975) [µM] | IC50 (NCI-H522) [µM] | IC50 (NCI-H1299) [µM] | also measured
1 | CC(NCCC(c1ccccc1)c1ccccc1)c1ccccc1 (configuration not stated) [FENDILINE] | 28.6 | 9.2 | 11.1 | 10.8 | > 30 | 9.48 | 9.8 | 14.5 | > 30 | 29.6 | 24.3 | inhibition (MDCK [1]): inactive; IC50 (MEF [2]): 17.8 µM; IC50 (MEF [3]): 8.1 µM; IC50 (MEF [4]): 13.1 µM; inhibition (Caenorhabditis elegans): Dose-Dependent Effect; inhibition (Mus musculus [8]): Active; inhibition (Mus musculus [9]): inactive; Activity (MIA PaCa-2 [10]): inactive; inhibition (Mus musculus [11]): Active; inhibition [12]: Active; inhibition (MDCK [13]): inactive
2 | COc1ccc([C@@H](C)N(CC=C(c2ccccc2)c2ccccc2)CC=C(c2ccccc2)c2ccccc2)cc1 | > 30 | > 30 | > 30 | > 30 | > 30 | > 30 | > 30 | > 30 | > 30 | > 30 | > 30 | Emax (MDCK [14]): 0.74; Activity (MDCK [15]): inactive; IC50 (SK-CO-1): > 30 µM; IC50 (NCI-H23): > 30 µM
